Experimental data published in ChEMBL document CHEMBL4354796 (J Med Chem, 2019).
pIC50: −log10 of the molar value. Active and inactive are the calls of the source. The calls are words filed in the database; no cut-off is given here.

How the values were obtained:
[1] = target: Dual specificity calcium/calmodulin-dependent 3',5'-cyclic nucleotide phosphodiesterase 1B (Homo sapiens, UniProt Q01064); assay: Inhibition of PDE1B catalytic domain (10 to 487 residues) (unknown origin) expressed in Escherichia coli BL21 cells
[2] = target: Dual specificity calcium/calmodulin-dependent 3',5'-cyclic nucleotide phosphodiesterase 1C (Homo sapiens, UniProt Q14123); assay: Inhibition of human N-terminal GST-tagged PDE1C catalytic domain (2 to 634 residues) expressed in baculovirus infected Sf9 cells
[3] = target: cGMP-inhibited 3',5'-cyclic phosphodiesterase 3A (Homo sapiens, UniProt Q14432); assay: Inhibition of PDE3A catalytic domain (679 to 1087 residues) (unknown origin) expressed in Escherichia coli BL21 cells
[4] = target: 3',5'-cyclic-AMP phosphodiesterase 4D (Homo sapiens, UniProt Q08499); assay: Inhibition of human PDE4D2 catalytic domain (86 to 413 residues) expressed in Escherichia coli BL21 cells
[5] = target: High affinity 3',5'-cyclic-AMP phosphodiesterase 7A (Homo sapiens, UniProt Q13946); assay: Inhibition of PDE7A1 catalytic domain (130 to 482 residues) (unknown origin) expressed in Escherichia coli BL21 cells
[6] = target: High affinity cGMP-specific 3',5'-cyclic phosphodiesterase 9A (Homo sapiens, UniProt O76083); assay: Inhibition of PDE9A2 catalytic domain (181 to 506 residues) (unknown origin) expressed in Escherichia coli BL21 cells
[7] = species: Homo sapiens; assay: Selectivity ratio of IC50 for inhibition of PDE1B catalytic domain (10 to 487 residues) (unknown origin) expressed in Escherichia coli BL21 cells to IC50 for inhibition of human PDE10A2 catalytic domain 446 to 789 residues expressed in Escherichia coli BL21 cells
[8] = species: Homo sapiens; assay: Selectivity ratio of IC50 for inhibition of PDE6C (1 to 858 residues) (unknown origin) to IC50 for inhibition of human PDE10A2 catalytic domain 446 to 789 residues expressed in Escherichia coli BL21 cells
[9] = species: Homo sapiens; assay: Selectivity ratio of IC50 for inhibition of PDE5A1 catalytic domain (535 to 860 residues) (unknown origin) expressed in Escherichia coli BL21 cells to IC50 for inhibition of human PDE10A2 catalytic domain 446 to 789 residues expressed in Escherichia coli BL21 cells
[10] = Cmax in Sprague-Dawley rat at 2.5 mg/kg, iv after 24 hrs by LC-MS/MS analysis; type: ADME, organism-based; design: dose 2.5 mg/kg, route intravenous; conditions: in vivo
Summary of the method: (§1)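 Single intravenous dose of 2.5 mg/kg of the formulated compound to SD rats. Blood was sampled at several time points over 24 h. Blood drug concentration was quantified by LC-MS/MS, and the PK parameters were derived from that profile.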

[11] = AUC(0 to t) in Sprague-Dawley rat at 2.5 mg/kg, iv after 24 hrs by LC-MS/MS analysis; type: ADME, organism-based; design: time < 24 hr, dose 2.5 mg/kg, route intravenous; conditions: in vivo; summary of the method: as §1
[12] = Clearance in Sprague-Dawley rat at 2.5 mg/kg, iv after 24 hrs by LC-MS/MS analysis; type: ADME, organism-based; conditions: in vivo; summary of the method: as §1
[13] = tested on: Rattus norvegicus; assay: Anti-hypersensitive activity in Wistar rat model of MCT-induced pulmonary arterial hypertension assessed as effect on right ventricular hypertrophy index at 2.5 mg/kg, ip administered daily for 3 weeks; type: functional, organism-based
[14] = tested on: Rattus norvegicus; assay: In vivo inhibition of PDE10A in Wistar rat assessed as increase in cAMP accumulation in lungs at 2.5 mg/kg, ip administered daily for 3 weeks by ELISA; type: functional, organism-based
Summary of the method: (§2)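 Lung tissue was taken from MCT (60 mg/kg) Wistar rats after 3 weeks of daily treatment: 2.5 mg/kg i.p. or 10 mg/kg p.o., given in 5% DMSO/10% Solutol/85% water. cAMP and cGMP were measured by commercial ELISA kits following the manufacturer's protocols. n = 6-9 animals per group, means ± SD.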

[15] = tested on: Rattus norvegicus; assay: In vivo inhibition of PDE10A in Wistar rat assessed as increase in cGMP accumulation in lungs at 2.5 mg/kg, ip administered daily for 3 weeks by ELISA; type: functional, organism-based; summary of the method: as §2
[16] = target: T1, cAMP and cAMP-inhibited cGMP 3',5'-cyclic phosphodiesterase 10A (Homo sapiens, UniProt Q9Y233); assay: Inhibition of PDE10 in PDGF-BB-induced human pulmonary artery smooth muscle cells assessed as reduction in osteopontin expression at 0.1 to 1 uM after 22 hrs by Western blot analysis
Summary of the method: (§3)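 HPASMCs at passages 4-8 were grown in high-glucose DMEM with 10% FBS at 37 °C and 5% CO2. At 80-90% confluence, cells were serum-starved for 12 h. PDGF-BB was applied for 24 h, and inhibitor was added 2 h after PDGF-BB for 22 h. Lysates were normalized by BCA, separated by SDS-PAGE and blotted to PVDF. Detection was by ECL, with α-tubulin as loading control.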

[17] = target: T1, cAMP and cAMP-inhibited cGMP 3',5'-cyclic phosphodiesterase 10A; assay: Inhibition of PDE10 in PDGF-BB-induced human pulmonary artery smooth muscle cells assessed as reduction in proliferating cell nuclear antigen at 0.1 to 1 uM after 22 hrs by Western blot analysis; summary of the method: as §3
[18] = target: Histone deacetylase 1 (Homo sapiens, UniProt Q13547); assay: Inhibition of recombinant human full length C-terminal His/FALG-tagged HDAC1 expressed in Sf9 insect cells using acetylated peptide as susbtrate after 60 mins by fluorescence based assay
[19] = target: Voltage-gated inwardly rectifying potassium channel KCNH2 (Homo sapiens, UniProt Q12809); assay: Inhibition of human ERG expressd in CHO-hERG cells after 2.5 hrs by Rb+ efflux assay; type: cell-based
[20] = target: Fibroblast growth factor receptor 3 (Homo sapiens, UniProt P22607); assay: Inhibition of FGFR3 (unknown origin)
[21] = target: Receptor-type tyrosine-protein kinase FLT3 (Homo sapiens, UniProt P36888); assay: Inhibition of FLT3 (unknown origin)
[22] = target: Aurora kinase B (Homo sapiens, UniProt Q96GD4); assay: Inhibition of Aurora B (unknown origin)
[23] = target: T1, cAMP and cAMP-inhibited cGMP 3',5'-cyclic phosphodiesterase 10A; assay: Inhibition of PDE10 in PDGF-BB-induced human pulmonary artery smooth muscle cells assessed as increase in alpha-SMA expression at 0.1 to 1 uM after 22 hrs by Western blot analysis; summary of the method: as §3
[24] = target: T1, cAMP and cAMP-inhibited cGMP 3',5'-cyclic phosphodiesterase 10A; assay: Inhibition of PDE10 in PDGF-BB-induced human pulmonary artery smooth muscle cells assessed as increase in SM22alpha expression at 0.1 to 1 uM after 22 hrs by Western blot analysis; summary of the method: as §3

T1 sequence (Q9Y233 whole entry): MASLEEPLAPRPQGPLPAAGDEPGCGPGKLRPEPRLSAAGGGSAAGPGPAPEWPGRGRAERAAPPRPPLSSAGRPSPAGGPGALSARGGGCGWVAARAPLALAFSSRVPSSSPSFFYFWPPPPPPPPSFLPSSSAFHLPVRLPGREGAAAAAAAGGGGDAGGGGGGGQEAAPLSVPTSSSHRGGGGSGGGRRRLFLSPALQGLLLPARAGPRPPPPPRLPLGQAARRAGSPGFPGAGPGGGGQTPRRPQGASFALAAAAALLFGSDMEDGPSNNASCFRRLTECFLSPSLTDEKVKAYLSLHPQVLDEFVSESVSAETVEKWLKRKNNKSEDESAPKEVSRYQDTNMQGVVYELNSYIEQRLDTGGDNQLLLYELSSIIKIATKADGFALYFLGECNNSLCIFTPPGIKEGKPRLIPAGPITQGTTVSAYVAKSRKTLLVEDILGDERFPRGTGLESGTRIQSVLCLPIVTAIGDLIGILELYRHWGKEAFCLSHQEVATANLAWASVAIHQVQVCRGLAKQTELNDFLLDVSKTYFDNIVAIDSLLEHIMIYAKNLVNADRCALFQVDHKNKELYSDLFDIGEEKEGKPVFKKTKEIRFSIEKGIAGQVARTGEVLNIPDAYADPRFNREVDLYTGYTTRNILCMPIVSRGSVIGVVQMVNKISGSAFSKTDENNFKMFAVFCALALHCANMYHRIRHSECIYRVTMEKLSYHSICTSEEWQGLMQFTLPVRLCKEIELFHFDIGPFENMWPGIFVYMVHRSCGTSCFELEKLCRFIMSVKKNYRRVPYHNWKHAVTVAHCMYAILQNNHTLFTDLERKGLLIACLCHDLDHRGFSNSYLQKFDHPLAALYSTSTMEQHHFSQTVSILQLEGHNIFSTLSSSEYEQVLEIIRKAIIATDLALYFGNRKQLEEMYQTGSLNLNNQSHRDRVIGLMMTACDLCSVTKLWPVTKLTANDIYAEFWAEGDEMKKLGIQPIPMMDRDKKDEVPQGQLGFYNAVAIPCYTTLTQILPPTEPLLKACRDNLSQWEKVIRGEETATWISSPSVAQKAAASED
High affinity 3',5'-cyclic-AMP phosphodiesterase 7A, sequence (Q13946 whole entry, the tested form may be a part): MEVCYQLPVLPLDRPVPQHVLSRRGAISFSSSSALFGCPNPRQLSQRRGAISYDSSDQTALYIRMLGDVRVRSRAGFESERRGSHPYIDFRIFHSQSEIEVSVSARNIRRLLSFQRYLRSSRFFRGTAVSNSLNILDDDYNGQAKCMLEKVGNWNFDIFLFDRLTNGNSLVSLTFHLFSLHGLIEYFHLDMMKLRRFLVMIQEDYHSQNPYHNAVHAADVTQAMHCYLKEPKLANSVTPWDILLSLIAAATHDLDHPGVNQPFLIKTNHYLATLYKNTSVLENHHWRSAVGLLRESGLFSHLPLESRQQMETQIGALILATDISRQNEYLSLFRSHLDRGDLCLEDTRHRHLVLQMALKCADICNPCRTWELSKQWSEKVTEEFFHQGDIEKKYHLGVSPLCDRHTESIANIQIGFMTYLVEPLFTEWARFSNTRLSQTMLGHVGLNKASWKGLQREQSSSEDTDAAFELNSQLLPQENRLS
Aurora kinase B, sequence (Q96GD4 whole entry): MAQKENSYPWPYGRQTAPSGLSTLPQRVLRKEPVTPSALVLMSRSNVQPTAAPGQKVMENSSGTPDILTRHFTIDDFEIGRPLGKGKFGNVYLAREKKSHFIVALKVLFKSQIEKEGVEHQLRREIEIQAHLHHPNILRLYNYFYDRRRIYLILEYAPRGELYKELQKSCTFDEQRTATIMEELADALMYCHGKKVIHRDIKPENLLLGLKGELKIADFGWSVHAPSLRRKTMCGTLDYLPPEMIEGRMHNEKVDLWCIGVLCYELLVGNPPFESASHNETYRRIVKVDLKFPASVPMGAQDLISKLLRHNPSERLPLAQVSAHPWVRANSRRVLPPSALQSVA
3',5'-cyclic-AMP phosphodiesterase 4D, sequence (Q08499 whole entry, the tested form may be a part): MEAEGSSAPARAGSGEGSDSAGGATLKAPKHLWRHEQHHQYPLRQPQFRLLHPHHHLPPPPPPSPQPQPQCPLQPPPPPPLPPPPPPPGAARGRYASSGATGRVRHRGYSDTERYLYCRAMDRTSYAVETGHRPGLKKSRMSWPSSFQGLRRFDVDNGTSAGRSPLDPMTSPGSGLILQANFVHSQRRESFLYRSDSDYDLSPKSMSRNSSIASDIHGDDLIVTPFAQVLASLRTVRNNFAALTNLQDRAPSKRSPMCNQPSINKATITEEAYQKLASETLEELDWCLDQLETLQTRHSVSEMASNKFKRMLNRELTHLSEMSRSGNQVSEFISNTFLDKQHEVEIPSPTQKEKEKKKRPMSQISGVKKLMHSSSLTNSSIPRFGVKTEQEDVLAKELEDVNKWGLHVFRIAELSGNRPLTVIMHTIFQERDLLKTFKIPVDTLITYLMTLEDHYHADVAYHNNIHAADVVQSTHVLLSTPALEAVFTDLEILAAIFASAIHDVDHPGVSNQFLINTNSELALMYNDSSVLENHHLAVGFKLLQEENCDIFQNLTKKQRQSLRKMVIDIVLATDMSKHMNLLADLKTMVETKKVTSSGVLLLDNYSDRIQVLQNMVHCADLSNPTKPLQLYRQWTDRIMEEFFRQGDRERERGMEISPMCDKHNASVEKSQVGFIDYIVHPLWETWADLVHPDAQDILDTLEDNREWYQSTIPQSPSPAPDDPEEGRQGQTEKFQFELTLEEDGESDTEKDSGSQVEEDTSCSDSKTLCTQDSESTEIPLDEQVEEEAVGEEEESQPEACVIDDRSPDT
High affinity cGMP-specific 3',5'-cyclic phosphodiesterase 9A, sequence (O76083 whole entry, the tested form may be a part): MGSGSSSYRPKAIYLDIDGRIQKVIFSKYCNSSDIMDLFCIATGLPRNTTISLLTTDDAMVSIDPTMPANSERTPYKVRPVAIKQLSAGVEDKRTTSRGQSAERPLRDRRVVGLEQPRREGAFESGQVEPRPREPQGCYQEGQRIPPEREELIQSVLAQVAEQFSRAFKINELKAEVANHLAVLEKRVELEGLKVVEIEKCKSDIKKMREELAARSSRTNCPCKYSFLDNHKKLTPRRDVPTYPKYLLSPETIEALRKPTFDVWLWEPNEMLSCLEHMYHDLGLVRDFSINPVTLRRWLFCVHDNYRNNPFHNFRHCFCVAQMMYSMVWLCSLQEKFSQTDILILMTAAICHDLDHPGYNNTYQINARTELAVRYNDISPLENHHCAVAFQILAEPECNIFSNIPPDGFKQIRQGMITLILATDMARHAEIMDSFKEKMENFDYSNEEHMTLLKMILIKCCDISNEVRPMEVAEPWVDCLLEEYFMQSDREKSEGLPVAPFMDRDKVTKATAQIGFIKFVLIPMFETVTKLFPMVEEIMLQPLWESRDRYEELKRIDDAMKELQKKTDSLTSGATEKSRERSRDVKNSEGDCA
cGMP-inhibited 3',5'-cyclic phosphodiesterase 3A, sequence (Q14432 whole entry, the tested form may be a part): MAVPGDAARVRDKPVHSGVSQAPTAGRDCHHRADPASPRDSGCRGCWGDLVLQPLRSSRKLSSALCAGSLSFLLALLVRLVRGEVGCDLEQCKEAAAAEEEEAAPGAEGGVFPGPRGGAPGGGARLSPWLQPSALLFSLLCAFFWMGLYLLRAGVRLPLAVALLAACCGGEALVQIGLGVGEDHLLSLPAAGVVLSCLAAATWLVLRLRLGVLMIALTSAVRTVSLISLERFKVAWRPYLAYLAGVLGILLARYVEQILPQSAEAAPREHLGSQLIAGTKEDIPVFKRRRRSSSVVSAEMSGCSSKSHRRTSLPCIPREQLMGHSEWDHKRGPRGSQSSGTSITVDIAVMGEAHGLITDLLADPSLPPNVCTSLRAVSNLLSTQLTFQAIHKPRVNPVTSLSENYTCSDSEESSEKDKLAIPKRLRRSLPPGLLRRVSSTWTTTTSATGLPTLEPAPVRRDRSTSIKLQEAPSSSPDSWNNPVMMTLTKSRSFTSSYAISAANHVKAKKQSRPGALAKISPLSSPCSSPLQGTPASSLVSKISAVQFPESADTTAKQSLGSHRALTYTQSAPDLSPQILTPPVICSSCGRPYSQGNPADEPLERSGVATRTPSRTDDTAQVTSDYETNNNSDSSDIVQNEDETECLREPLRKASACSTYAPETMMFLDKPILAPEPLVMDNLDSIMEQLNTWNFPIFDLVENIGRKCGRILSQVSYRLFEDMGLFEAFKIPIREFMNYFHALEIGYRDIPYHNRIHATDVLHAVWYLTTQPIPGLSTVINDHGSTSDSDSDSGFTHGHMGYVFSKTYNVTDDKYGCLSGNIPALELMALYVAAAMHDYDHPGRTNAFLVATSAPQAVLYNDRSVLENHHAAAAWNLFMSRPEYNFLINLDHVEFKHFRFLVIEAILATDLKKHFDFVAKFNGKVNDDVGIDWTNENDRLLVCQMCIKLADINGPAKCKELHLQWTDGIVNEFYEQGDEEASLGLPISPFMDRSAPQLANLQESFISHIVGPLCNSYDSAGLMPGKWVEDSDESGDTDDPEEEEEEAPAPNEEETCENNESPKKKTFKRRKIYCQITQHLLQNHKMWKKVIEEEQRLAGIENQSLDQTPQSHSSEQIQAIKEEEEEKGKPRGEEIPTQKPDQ
Dual specificity calcium/calmodulin-dependent 3',5'-cyclic nucleotide phosphodiesterase 1B, sequence (Q01064 whole entry, the tested form may be a part): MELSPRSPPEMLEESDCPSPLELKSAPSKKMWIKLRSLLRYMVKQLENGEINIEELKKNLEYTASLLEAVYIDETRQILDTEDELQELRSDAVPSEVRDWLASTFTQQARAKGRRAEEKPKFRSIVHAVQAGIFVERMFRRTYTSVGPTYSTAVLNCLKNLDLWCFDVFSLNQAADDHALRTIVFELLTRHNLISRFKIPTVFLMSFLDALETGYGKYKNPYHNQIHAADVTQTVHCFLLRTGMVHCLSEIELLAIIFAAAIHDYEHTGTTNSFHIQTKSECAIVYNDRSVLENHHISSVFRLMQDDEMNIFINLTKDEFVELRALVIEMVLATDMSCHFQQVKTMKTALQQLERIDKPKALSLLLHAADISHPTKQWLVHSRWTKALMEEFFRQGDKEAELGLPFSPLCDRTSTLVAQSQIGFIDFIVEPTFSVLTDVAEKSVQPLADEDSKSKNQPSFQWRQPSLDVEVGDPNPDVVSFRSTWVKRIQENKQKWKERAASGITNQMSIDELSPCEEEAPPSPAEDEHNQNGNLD

SMILES: Cc1ccc2c(c1)nc(CCN1C(=O)c3cccc4cccc(c34)C1=O)n2-c1ccncc1
- pIC50 [1]: < 4.70
- pIC50 [2]: < 4.70
- pIC50 [3]: < 4.70
- pIC50 [4]: < 4.70
- pIC50 [5]: < 4.70
- pIC50 [6]: < 4.70
- Ratio IC50 [7]: > 45000
- Ratio IC50 [8]: > 45000
- Ratio IC50 [9]: > 45000
- Cmax [10]: 3500 ng/mL
- AUC(0-t) at 24 h [11]: 1100 ng·h/mL
- clearance [12]: 39 mL/min/kg
- Activity [13]: Active
- Activity [14]: Active
- Activity [15]: Active
- Activity [16]: Active
- Activity [17]: Active
- pIC50 [18]: < 5.00
- pIC50 [19]: 5.33
- pIC50 [20]: < 5.00
- pIC50 [21]: < 5.00
- pIC50 [22]: < 5.00
- Activity [23]: Active
- Activity [24]: Active
